# Where two headings read alike, the source gives them in different places.
# Experiments:
# genomic DNA = assay: Platinum-DNA adduct formation in primary mouse hepatocytes; assay type: cell-based
# Summary of the method: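 Attached wild-type or Oct1-/- mouse hepatocytes were exposed to 10 μM test compound for 1 h at 37°C in serum-free medium, with or without OCT1 inhibitor. Cells were then washed with ice-cold PBS. Genomic DNA was kit-purified. DNA-bound Pt was measured by ICP-MS, and DNA by A260 from the same preparation. Adduct level expressed as pmol Pt/μg DNA.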
# Oct1+/+ and Oct1-/- mice = assay: Toxicity study of CDPCP in Oct1+/+ and Oct1-/- mice; assay type: in vivo, mouse; settings: for Kidney histopathological examination (affected/examined animals) / Liver histopathological examination (affected/examined animals): 24 hr after third i.v. dose; for liver-to-body-weight ratio increase compared with saline-treated mice: 120 mg/kg reduced to 90 mg/kg
# Summary of the method: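 Male Oct1+/+ and Oct1-/- mice (8 weeks, ≥9 per group) were randomised to saline or test compound. Dosing was by tail vein once weekly ×3 (120 mg/kg initially, later 90 mg/kg). Body weight was recorded three times weekly. Mice were fasted ≥16 h and killed under isoflurane 24 h after the last dose. Measures: serum ALT/AST/ALKP and liver weight. Liver and kidney were fixed in 4% paraformaldehyde, paraffin-embedded and H&E stained; affected/examined animals were counted.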
# human OCT1 = biological target: T1, human OCT1 (Homo sapiens, UniProt O15245); assay: Cellular accumulation of platinum in HEK-hOCT1 cells; assay type: in vitro ADME; settings: 10 μM, 1 h
# T1 sequence (O15245 1-554): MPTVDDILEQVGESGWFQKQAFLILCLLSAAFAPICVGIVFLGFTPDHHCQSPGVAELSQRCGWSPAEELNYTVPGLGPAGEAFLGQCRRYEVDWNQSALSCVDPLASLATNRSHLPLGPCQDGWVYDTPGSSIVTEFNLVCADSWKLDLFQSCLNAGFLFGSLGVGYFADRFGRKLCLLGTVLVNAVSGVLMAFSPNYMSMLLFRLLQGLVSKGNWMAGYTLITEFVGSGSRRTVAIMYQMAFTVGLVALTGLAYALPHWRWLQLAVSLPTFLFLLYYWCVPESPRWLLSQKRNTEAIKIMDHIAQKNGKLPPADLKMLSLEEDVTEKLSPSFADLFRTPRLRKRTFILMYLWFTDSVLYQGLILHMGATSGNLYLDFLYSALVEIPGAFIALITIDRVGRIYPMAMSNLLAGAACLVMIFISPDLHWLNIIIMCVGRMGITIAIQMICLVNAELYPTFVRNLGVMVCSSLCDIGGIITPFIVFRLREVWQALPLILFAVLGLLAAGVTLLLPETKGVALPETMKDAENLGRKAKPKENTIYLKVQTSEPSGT
# Summary of the method: (§1)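 HEK293 cells stably carrying full-length mouse Oct1 cDNA in pcDNA5/FRT, selected with hygromycin B; the human OCT1 line's construct is not described. Cells grown in DMEM H21 with 10% FBS at 37°C, 5% CO2. Exposed to 10 μM test compound in serum-free medium for 1 h, then washed 3× with ice-cold PBS. Digested in 70% nitric acid at 65°C for ≥2.5 h. Pt measured by ICP-MS, normalised to BCA protein.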
# HEK-MOCK cells = assay: Cellular accumulation of platinum in HEK-MOCK cells; assay type: in vitro ADME, human; settings: 10 μM, 1 h
# Summary of the method: as §1
# [1] = test system: primary mouse hepatocytes; assay type: in vitro ADME
# Kim-1 = assay: Renal Kim-1 mRNA by qRT-PCR in the CDPCP toxicity study; assay type: in vivo, mouse; settings: i.v. once weekly for 3 weeks
# Summary of the method: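 Same weekly ×3 tail-vein regimen with saline controls; kidneys were harvested 24 h after the last dose. Kidney RNA was extracted with Trizol and DNase I-treated, then reverse-transcribed. Taqman qRT-PCR for Kim-1 used GAPDH as internal control: 95°C 20 s, then 40 cycles of 95°C 3 s and 60°C 30 s. Results expressed as fold over saline.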
# mouse Oct1 = biological target: T2, mouse Oct1 (Mus musculus, UniProt O08966); assay: Cellular accumulation of platinum in HEK-mOct1 cells; assay type: in vitro ADME; settings: 10 μM, 1 h
# T2 sequence (O08966 1-556): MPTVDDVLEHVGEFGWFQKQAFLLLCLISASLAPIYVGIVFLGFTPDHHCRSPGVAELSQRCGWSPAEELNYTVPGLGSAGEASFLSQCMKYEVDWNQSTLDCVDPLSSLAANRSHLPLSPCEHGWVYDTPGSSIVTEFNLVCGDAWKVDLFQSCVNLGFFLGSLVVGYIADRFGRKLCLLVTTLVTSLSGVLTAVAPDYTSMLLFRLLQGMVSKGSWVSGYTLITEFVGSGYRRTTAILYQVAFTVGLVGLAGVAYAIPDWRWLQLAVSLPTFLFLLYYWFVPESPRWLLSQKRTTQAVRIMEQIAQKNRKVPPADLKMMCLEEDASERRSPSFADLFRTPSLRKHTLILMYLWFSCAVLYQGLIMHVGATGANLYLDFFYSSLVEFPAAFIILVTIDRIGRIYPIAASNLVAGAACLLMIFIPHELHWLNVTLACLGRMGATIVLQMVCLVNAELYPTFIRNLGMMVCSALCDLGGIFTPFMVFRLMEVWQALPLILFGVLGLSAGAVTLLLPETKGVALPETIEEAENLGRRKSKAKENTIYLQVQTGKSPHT
# Summary of the method: as §1
# [2] = hepatocytes from Oct1 wild-type mice, disopyramide 150 μM
# [3] = Oct1+/+ mice, i.v. once weekly for 3 weeks
# [4] = Oct1-/- mice, i.v. once weekly for 3 weeks
compound,measurement,setting,value
"[NH3+][Pt-2]([NH3+])([Cl])[n+]1ccccc1 (stereo not drawn) [CDPCP, cis-diammine(pyridine)chloroplatinum(II)]","platinum-DNA adduct level, fold greater in wild-type than Oct1-/-","genomic DNA; 10 μM, 1 h",2.4 fold
same,platinum-DNA adduct level,"genomic DNA; hepatocytes from Oct1-/- mice, 10 μM, 1 h",0.0351 ± 0.00344 pmol/μg DNA
same,platinum-DNA adduct level,"genomic DNA; hepatocytes from Oct1-/- mice, 10 μM, 1 h, disopyramide 150 μM",0.0338 ± 0.00798 pmol/μg DNA
same,platinum-DNA adduct level,"genomic DNA; hepatocytes from Oct1 wild-type mice, 10 μM, 1 h",0.0857 ± 0.0232 pmol/μg DNA
same,platinum-DNA adduct level,"genomic DNA; hepatocytes from Oct1 wild-type mice, 10 μM, 1 h, disopyramide 150 μM",0.0233 ± 0.00847 pmol/μg DNA
same,fold decrease in platinum-DNA adduct formation by disopyramide,genomic DNA; [2],3.7 fold
same,Kidney histopathological examination (affected/examined animals),Oct1+/+ and Oct1-/- mice; OCT1+/+ mice,Normal (4/4)
same,Liver histopathological examination (affected/examined animals),Oct1+/+ and Oct1-/- mice; OCT1+/+ mice,Severe swollen hepatocytes (3/4); Mild swollen hepatocytes(1/4)
same,Kidney histopathological examination (affected/examined animals),Oct1+/+ and Oct1-/- mice; OCT1-/- mice,Kidney tube protein contents (3/4); kidney hyaline necrosis (1/4)
same,Liver histopathological examination (affected/examined animals),Oct1+/+ and Oct1-/- mice; OCT1-/- mice,Mild swollen hepatocytes(1/4)
same,serum BUN levels vs saline,Oct1+/+ and Oct1-/- mice; Oct1+/+ mice,significantly reduced
same,actual liver weight,Oct1+/+ and Oct1-/- mice; [3],1.23 g
same,liver-to-body-weight ratio increase compared with saline-treated mice,Oct1+/+ and Oct1-/- mice; [3],28.8%
same,serum glucose levels,"Oct1+/+ and Oct1-/- mice; Oct1+/+ mice, vs saline",significant increase
same,total serum protein levels,"Oct1+/+ and Oct1-/- mice; Oct1+/+ mice, vs saline",significant decrease
same,serum BUN vs saline,Oct1+/+ and Oct1-/- mice; Oct1-/- mice,not affected
same,actual liver weight,Oct1+/+ and Oct1-/- mice; [4],1.02 g
same,liver-to-body-weight ratio increase compared with saline-treated mice,Oct1+/+ and Oct1-/- mice; [4],14.7%
same,serum creatinine levels vs saline,Oct1+/+ and Oct1-/- mice; both Oct1+/+ and Oct1-/- mice,not significantly different
same,"dose resulting in significant changes in body weight, liver-to-body-weight ratio, liver function and hematology",Oct1+/+ and Oct1-/- mice; dose-range finding toxicity study,≥ 90 mg/kg
same,histological examination of intestine,Oct1+/+ and Oct1-/- mice; either Oct1+/+ or Oct1-/- mice,no signs of intestinal toxicity
same,"activities of ALT, AST and ALKP","Oct1+/+ and Oct1-/- mice; either Oct1+/+ or Oct1-/- mice, i.v. once weekly for 3 weeks",not affected
same,body weight loss in Oct1-/- mice compared with Oct1+/+ mice,Oct1+/+ and Oct1-/- mice; i.v. once weekly for 3 weeks,much greater
same,ALT,"Oct1+/+ and Oct1-/- mice; wild-type mice, 120 mg/kg, dose-finding studies (data not shown)",significant increases
same,uptake of platinum,human OCT1,852 ± 135 pmol/mg protein/hr
same,uptake of platinum,HEK-MOCK cells,27.4 ± 7.43 pmol/mg protein/hr
same,"hepatocellular uptake, wild-type as fold of Oct1-/-","[1]; 10 μM, 1 hr",2.9 fold
same,hepatocellular uptake,"[1]; hepatocytes from Oct1-/- mice, 10 μM, 1 hr",87.8 ± 7.61 pmol/mg protein/hr
same,hepatocellular uptake,"[1]; hepatocytes from Oct1-/- mice, 10 μM, 1 hr, co-incubation with disopyramide 150 μM",95.8 ± 17.6 pmol/mg protein/hr
same,hepatocellular uptake,"[1]; hepatocytes from Oct1 wild-type mice, 10 μM, 1 hr",251 ± 94.6 pmol/mg protein/hr
same,hepatocellular uptake,"[1]; hepatocytes from Oct1 wild-type mice, 10 μM, 1 hr, co-incubation with disopyramide 150 μM",55.9 ± 1.41 pmol/mg protein/hr
same,fold decrease in platinum uptake by disopyramide,[1]; [2],4.5 fold
same,"renal mRNA levels of Kim-1, fold over saline control",Kim-1; Oct1+/+ mice,19.3 fold
same,"renal mRNA levels of Kim-1, fold over saline control",Kim-1; Oct1-/- mice,117 fold
same,uptake of platinum,mouse Oct1; HEK-mOct1 cells,1470 ± 66.6 pmol/mg protein/hr
same,"uptake of platinum, fold greater than in HEK-MOCK cells",mouse Oct1; HEK-mOct1 vs HEK-MOCK,53 fold
